Experimental data from ChEMBL document CHEMBL1949557, “Discovery of INCB3284, a Potent, Selective, and Orally Bioavailable hCCR2 Antagonist” (ACS Med Chem Lett, 2011).
Active and inactive are the calls of the source. The rule behind the calls is not given here.

Key:
[1] = Cmax in dog at 30 mg/kg, po; format: ADME, organism-based, Canis lupus familiaris; parameters: dose 30 mg/kg, route oral; settings: in vivo
Summary of the method: (§1)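 Pharmacokinetics run in rats, dogs, cynomolgus monkeys and chimpanzees, with two animals per species for the iv arm and two per species for the oral arm. Parameters were derived per species and route: CL, Vss and T1/2 from iv dosing; Cmax, Tmax, AUC, T1/2 and F% from oral dosing. Values are reported as mean ± spread.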

[2] = molecular target: T1, C-C chemokine receptor type 2 (Homo sapiens, UniProt P41597); assay: Inhibition of human CCR2-mediated intracellular calcium mobilization by cell based assay; format: functional
[3] = molecular target: T1, C-C chemokine receptor type 2; assay: Inhibition of human CCR2-mediated Erk phosphorylation
[4] = Half life in cynomolgus monkey at 5 mg/kg, iv; format: ADME, organism-based, Macaca fascicularis; parameters: dose 5 mg/kg, route intravenous; settings: in vivo; summary of the method: as §1
Cytochrome P450 1A2 = molecular target: T2, Cytochrome P450 1A2 (Homo sapiens, UniProt P05177); assay: Inhibition of CYP1A2; format: ADME
T2 sequence (P05177 whole entry): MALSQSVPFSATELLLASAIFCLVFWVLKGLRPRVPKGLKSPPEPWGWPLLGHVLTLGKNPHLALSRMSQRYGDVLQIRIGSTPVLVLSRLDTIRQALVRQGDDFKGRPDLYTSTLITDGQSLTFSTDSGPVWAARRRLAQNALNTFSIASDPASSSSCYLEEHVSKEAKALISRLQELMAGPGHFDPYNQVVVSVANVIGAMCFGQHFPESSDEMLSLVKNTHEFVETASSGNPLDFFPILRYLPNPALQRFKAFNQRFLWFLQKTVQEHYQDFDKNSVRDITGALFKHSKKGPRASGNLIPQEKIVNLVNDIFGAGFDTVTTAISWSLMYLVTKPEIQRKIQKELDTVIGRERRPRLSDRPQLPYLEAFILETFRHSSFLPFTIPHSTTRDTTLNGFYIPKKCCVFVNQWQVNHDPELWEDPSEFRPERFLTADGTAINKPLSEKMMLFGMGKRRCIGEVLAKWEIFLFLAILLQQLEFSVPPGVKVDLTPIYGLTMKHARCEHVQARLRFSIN

[5] = Tmax in cynomolgus monkey at 30 mg/kg, po; format: ADME, organism-based, Macaca fascicularis; parameters: dose 30 mg/kg, route oral; settings: in vivo; summary of the method: as §1
[6] = molecular target: T3, C-X-C chemokine receptor type 5 (Homo sapiens) (UniProt P32302); assay: Inhibition of CXCR5 at 1 uM
T3 sequence (whole entry): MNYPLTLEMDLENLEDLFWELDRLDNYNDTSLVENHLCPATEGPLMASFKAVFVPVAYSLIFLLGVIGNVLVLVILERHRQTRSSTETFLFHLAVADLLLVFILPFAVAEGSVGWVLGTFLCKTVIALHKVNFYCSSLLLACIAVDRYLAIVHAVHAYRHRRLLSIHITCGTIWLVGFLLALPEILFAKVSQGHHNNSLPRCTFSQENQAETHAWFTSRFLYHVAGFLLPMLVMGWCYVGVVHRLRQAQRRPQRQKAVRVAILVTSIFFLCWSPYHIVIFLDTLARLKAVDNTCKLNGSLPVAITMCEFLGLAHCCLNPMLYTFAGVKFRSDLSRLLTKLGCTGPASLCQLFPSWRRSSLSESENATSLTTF
Summary of the method: (§2)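 Cerep selectivity panel of over 50 ion channels, transporters, chemokine receptors and other GPCRs. Single test concentration of 1 μM, scored for significant inhibition.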

[7] = Tmax in dog at 30 mg/kg, po; format: ADME, organism-based, Canis lupus familiaris; parameters: dose 30 mg/kg, route oral; settings: in vivo; summary of the method: as §1
[8] = AUC in cynomolgus monkey at 30 mg/kg, po; format: ADME, organism-based, Macaca fascicularis; parameters: dose 30 mg/kg, route oral; settings: plasma; summary of the method: as §1
[9] = Cmax in chimpanzee at 4 mg/kg, po; format: ADME, organism-based, Pan troglodytes; parameters: dose 4 mg/kg, route oral; settings: in vivo; summary of the method: as §1
[10] = Cmax in rat at 10 mg/kg, po; format: ADME, organism-based; parameters: dose 10 mg/kg, route oral; settings: in vivo; summary of the method: as §1
[11] = molecular target: T4, C-X-C chemokine receptor type 3 (Homo sapiens) (UniProt P49682); assay: Inhibition of CXCR3 at 1 uM; summary of the method: as §2
T4 sequence (whole entry): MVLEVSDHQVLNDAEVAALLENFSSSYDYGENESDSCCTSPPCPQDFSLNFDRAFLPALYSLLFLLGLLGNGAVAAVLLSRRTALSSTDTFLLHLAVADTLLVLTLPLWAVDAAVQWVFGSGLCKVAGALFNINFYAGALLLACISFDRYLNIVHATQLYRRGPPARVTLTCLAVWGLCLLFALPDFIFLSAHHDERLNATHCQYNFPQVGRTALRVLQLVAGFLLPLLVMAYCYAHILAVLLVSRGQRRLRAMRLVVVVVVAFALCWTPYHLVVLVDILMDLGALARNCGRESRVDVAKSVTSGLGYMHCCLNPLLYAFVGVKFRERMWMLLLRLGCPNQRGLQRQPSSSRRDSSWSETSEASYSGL

[12] = Half life in rat at 5 mg/kg, iv; format: ADME, organism-based; parameters: dose 5 mg/kg, route intravenous; settings: in vivo; summary of the method: as §1
[13] = AUC in chimpanzee at 4 mg/kg, po; format: ADME, organism-based, Pan troglodytes; parameters: dose 4 mg/kg, route oral; settings: plasma; summary of the method: as §1
[14] = molecular target: T5, C-C chemokine receptor type 3 (Homo sapiens) (UniProt P51677); assay: Inhibition of CCR3 at 1 uM; summary of the method: as §2
T5 sequence (whole entry): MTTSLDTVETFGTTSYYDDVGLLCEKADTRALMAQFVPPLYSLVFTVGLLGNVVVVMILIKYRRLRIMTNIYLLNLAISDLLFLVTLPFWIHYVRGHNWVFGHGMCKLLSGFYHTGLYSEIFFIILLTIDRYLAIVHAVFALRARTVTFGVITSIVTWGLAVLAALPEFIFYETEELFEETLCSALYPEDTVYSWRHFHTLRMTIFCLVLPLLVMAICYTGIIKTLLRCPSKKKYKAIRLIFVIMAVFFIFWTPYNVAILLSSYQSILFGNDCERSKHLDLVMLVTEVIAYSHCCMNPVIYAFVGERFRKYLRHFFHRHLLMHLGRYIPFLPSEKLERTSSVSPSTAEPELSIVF

[15] = Clearance in dog at 5 mg/kg, iv; format: ADME, organism-based, Canis lupus familiaris; parameters: dose 5 mg/kg, route intravenous; settings: in vivo; summary of the method: as §1
Rattus norvegicus [16] = assay: AUC in rat at 10 mg/kg, po; format: ADME, organism-based, Plasma; parameters: dose 10 mg/kg, route oral; settings: in vivo; summary of the method: as §1
Rattus norvegicus [17] = assay: Oral bioavailability in rat at 10 mg/kg; format: ADME, organism-based; settings: in vivo; summary of the method: as §1
[18] = Half life in chimpanzee at 1 mg/kg, iv; format: ADME, organism-based, Pan troglodytes; parameters: dose 1 mg/kg, route intravenous; settings: in vivo; summary of the method: as §1
Cytochrome P450 2C9 = Cytochrome P450 2C9 (Homo sapiens, UniProt P11712); assay: Inhibition of CYP2C9; format: ADME
Cytochrome P450 2C19 = Cytochrome P450 2C19 (Homo sapiens, UniProt P33261); assay: Inhibition of CYP2C19; format: ADME
Liver = assay: Metabolic stability in human liver S9 fraction assessed as glutathione adduct formation in presence of glutathione and NADPH; format: ADME, subcellular
[19] = Clearance in chimpanzee at 1 mg/kg, iv; format: ADME, organism-based, Pan troglodytes; parameters: dose 1 mg/kg, route intravenous; settings: in vivo; summary of the method: as §1
[20] = Tmax in rat at 10 mg/kg, po; format: ADME, organism-based; parameters: dose 10 mg/kg, route oral; settings: in vivo; summary of the method: as §1
[21] = Half life in cynomolgus monkey at 30 mg/kg, po; format: ADME, organism-based, Macaca fascicularis; parameters: dose 30 mg/kg, route oral; settings: in vivo; summary of the method: as §1
[22] = Cmax in cynomolgus monkey at 30 mg/kg, po; format: ADME, organism-based, Macaca fascicularis; parameters: dose 30 mg/kg, route oral; settings: in vivo; summary of the method: as §1

T1 sequence (P41597 whole entry): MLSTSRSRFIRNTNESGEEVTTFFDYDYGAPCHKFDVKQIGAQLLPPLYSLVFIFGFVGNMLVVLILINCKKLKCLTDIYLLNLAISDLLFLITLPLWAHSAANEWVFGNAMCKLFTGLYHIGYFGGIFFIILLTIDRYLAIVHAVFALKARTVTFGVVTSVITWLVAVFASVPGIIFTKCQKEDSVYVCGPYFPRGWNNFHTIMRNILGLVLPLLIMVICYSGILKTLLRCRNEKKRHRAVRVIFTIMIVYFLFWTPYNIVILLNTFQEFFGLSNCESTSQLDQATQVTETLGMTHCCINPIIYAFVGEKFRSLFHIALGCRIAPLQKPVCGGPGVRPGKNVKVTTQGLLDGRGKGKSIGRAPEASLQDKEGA
Cytochrome P450 2C9, sequence (P11712 whole entry): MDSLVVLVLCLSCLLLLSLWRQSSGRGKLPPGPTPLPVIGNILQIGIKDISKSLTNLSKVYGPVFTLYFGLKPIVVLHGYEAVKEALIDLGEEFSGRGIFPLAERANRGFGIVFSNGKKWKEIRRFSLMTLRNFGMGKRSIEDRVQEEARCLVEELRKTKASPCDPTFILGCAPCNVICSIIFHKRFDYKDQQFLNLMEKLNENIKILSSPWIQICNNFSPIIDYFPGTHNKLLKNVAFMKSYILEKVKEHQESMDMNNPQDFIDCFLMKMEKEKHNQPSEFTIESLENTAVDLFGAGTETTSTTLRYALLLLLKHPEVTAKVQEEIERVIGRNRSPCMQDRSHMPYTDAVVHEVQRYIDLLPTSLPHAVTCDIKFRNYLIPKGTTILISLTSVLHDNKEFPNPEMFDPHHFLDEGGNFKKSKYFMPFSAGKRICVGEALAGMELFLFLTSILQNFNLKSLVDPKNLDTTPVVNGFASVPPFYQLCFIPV
Cytochrome P450 2C19, sequence (P33261 whole entry): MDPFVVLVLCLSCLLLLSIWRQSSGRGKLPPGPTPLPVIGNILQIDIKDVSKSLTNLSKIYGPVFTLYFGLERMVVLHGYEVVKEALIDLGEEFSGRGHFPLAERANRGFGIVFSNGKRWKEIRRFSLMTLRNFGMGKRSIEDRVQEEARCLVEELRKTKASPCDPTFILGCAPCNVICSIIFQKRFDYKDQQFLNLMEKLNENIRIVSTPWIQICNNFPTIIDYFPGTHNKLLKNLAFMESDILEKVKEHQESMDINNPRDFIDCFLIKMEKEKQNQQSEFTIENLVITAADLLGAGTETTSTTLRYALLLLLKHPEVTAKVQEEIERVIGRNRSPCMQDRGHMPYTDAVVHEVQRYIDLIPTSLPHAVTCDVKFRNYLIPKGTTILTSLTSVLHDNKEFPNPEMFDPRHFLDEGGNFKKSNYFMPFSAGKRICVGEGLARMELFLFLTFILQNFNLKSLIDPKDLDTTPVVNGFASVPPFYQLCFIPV

## COc1ccc([C@]2(O)CC[C@H](N3CC[C@@H](NC(=O)CNC(=O)c4cccc(C(F)(F)F)c4)C3)CC2)cn1.CS(=O)(=O)O
[1]
  Cmax: 7.81 µM
[2]
  IC50: 6 nM
[3]
  IC50: 2.6 nM
[4]
  half-life: 132 min
Cytochrome P450 1A2
  IC50: > 25 µM
[5]
  Tmax: 1.5 h
[6]
  inhibition: inactive
[7]
  Tmax: 1.5 h
[8]
  AUC: 9.08 µM·h
[9]
  Cmax: 1120 nM
[10]
  Cmax: 573 nM
[11]
  inhibition: inactive
[12]
  half-life: 168 min
[13]
  AUC: 4.94 µM·h
[14]
  inhibition: inactive
[15]
  clearance: 9.5 mL/min/kg
Rattus norvegicus [16]
  AUC: 3.657 µM·h
Rattus norvegicus [17]
  F: 20%
[18]
  half-life: 228 min
Cytochrome P450 2C9
  IC50: > 25 µM
Cytochrome P450 2C19
  IC50: > 25 µM
Liver
  Stability: Stable
[19]
  clearance: 5.83 mL/min/kg
[20]
  Tmax: 4 h
[21]
  half-life: 306 min
[22]
  Cmax: 2630 nM
